# Measurements reported in article PMC5520516 (British Journal of Cancer, 2017).
# Counter-ions that a name gives are not always drawn. Like-named read-outs stand apart in the source and are kept apart here.
# Columns and labels:
# [1] = cited from earlier work
# [2] = system: doxorubicin-resistant, oestrogen receptor negative human breast cancer xenograft MT-3/ADR; assay: Antitumour activity in MT-3/ADR xenograft; assay type: in vivo
# [3] = system: NCI 60-cell line panel (60 human tumour cell lines); assay: NCI in vitro 60-cell line screen; assay type: cell-based
# Procedure, shortened: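 Test compounds were run in each of the 60 human tumour cell lines for 48 h of drug exposure. The data were summarised as a mean graph with COMPARE analysis.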
# [4] = Pre-formulation / solubility; assay type: physicochemical
# [5] = system: well-vascularised breast cancer HTX; assay: Antitumour activity in well-vascularised breast cancer HTX; assay type: in vivo, human; conditions: for antitumour activity at tolerated doses / antitumour activity at toxic dose levels: SD, i.p.
# advanced cancer = conditions: phase I, ref Seckl et al, 2012, cited from earlier work
# [6] = system: NCI 60-cell line panel (60 human tumour cell lines); conditions: cited from earlier work
# [7] = system: two human renal cell cancer HTXs, a breast cancer HTX and a murine syngeneic colon cancer; conditions: P<0.01; ref Burger et al, 2007; cited from earlier work
# [8] = at 30 min; ref Burger et al, 2007; cited from earlier work
# microtubules = conditions: ref Bonezzi et al, 2009; cited from earlier work
# tumour blood vessels = conditions: in vivo; ref Bonezzi et al, 2009; cited from earlier work
# endothelial cell = conditions: in vitro; ref Bonezzi et al, 2009; cited from earlier work
# [9] = ref Bradshaw and Westwell, 2004
smiles,measurement,setting,value
"COc1ccc(/C=C\c2cc(OC)c(OC)c(OC)c2)cc1O [Combretastatin A-4, reference compound]",solubility,"[1]; ref Dark et al, 1997, Tozer et al, 2002",poorly soluble
COc1ccc2c(c1)[nH]c(=O)c1c3ccccc3cn21 [NSC 734237],antitumour activity at the MTD,"[2]; MTD, i.p., d8–12, 15–19",significant activity
same,antitumour activity,"[2]; i.p., d8–12, 15–19",dose-dependent antitumour activity
same,CD31+ microvessel density (immunohistochemistry),[2]; in vivo,dose-dependent reduction
same,Ki-67 staining (immunohistochemistry),[2]; in vivo,dose-dependent reduction
same,differential activity,[3],"reasonable, but inconclusive"
same,solubility,[4],quite insoluble
COc1cc(-n2cncc2-c2ccc3ccccc3c2)cc(OC)c1OC [water-soluble salt of NSC736992],density (size and number) of CD31+ blood vessels,[5]; alone or in combination,not affected
same,efficacy in combination with carboplatin or taxol,[5]; combination with carboplatin or taxol,not increased
same,efficacy (additional studies),"[5]; same HTX, also with other treatment schedules",moderate to borderline
Cc1cc(-c2nc3cc(F)ccc3s2)ccc1NC(=O)[C@@H](N)CCCCN.Cl.Cl [Phortress],water solubility,[1]; [9],water-soluble
same,MTD,advanced cancer; preliminary data,not reached
same,tolerability,advanced cancer; preliminary data,well tolerated
same,patients classified as having stable disease,advanced cancer; Thirty-three per cent of the patients,14/42
COc1ccc(C2=CN3C(=O)c4cc(OC)c(OC)cc4N=C[C@@H]3C2)cc1 [DRH-417],IC50,"[6]; read-out: mean IC50, NCI 60-cell line panel, ref Burger et al, 2007",3 nM
same,antitumour activity in vivo,[7],marked activity
same,peak plasma concentration,[8],171 nM
COc1cc(-n2cncc2-c2ccc3ccccc3c2)cc(OC)c1OC [NSC736992],antitumour activity at tolerated doses,[5],moderate
same,antitumour activity at toxic dose levels,[5],more pronounced
same,effect on microtubules,microtubules,disorganised microtubules
same,blood vessel shutdown and tumour necrosis,tumour blood vessels,caused blood vessel shutdown and tumour necrosis
same,effect on endothelial cell morphology and capillary formation,endothelial cell,selectively affected endothelial cell morphology and capillary formation
COc1ccc(-c2cncn2-c2cc(OC)c(OC)c(OC)c2)cc1F [NSC736359],antitumour activity at tolerated doses,[5],moderate
same,antitumour activity at toxic dose levels,[5],more pronounced
same,effect on microtubules,microtubules,disorganised microtubules
same,blood vessel shutdown and tumour necrosis,tumour blood vessels,caused blood vessel shutdown and tumour necrosis
same,effect on endothelial cell morphology and capillary formation,endothelial cell,selectively affected endothelial cell morphology and capillary formation
Cc1cc(-c2nc3cc(F)ccc3s2)ccc1N [5F 203],GI50,"[6]; NCI 60-cell line screen, ref Bradshaw and Westwell, 2004",low nanomolar
same,selectivity in NCI 60-cell line screen,[6]; [9],selectivity against breast and ovarian cancer sub-panels
COc1ccc(-c2cncn2-c2cc(OC)c(OC)c(OC)c2)cc1 [NSC733436],antitumour activity at tolerated doses,[5],moderate
same,antitumour activity at toxic dose levels,[5],more pronounced
same,effect on microtubules,microtubules,disorganised microtubules
same,blood vessel shutdown and tumour necrosis,tumour blood vessels,caused blood vessel shutdown and tumour necrosis
same,effect on endothelial cell morphology and capillary formation,endothelial cell,selectively affected endothelial cell morphology and capillary formation
